PubChem BioAssay
Activity calls are given as the source filed them.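 The calls were made as follows, unless noted: active = compounds giving at least 50% inhibition in the cell-based MKP-3 phosphatase rescue imaging test; inactive = the rest.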

What was measured:
[1] = inhibitors of TNFa-induced NFkB p65 translocation, primary screen, imaging, HUVEC, MLSMR starter and 10KST1 sets (AID 438;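 active = inhibition above 20% together with a positive visual image hit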;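 also: compound added about 3h40 before a 20 min TNFalpha stimulation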;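 as to inhibition: signal is the nuclear over cytoplasmic p65 intensity ratio per well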); conditions: HUVEC TNFa-induced p65 nuclear translocation; cell count: measured here: nuclei count (cytotoxicity indicator), at 2.08 µM; inhibition: at 2 µM, stronger effect = higher value, 0% TNFa-plus-vehicle, 100% no-TNFa wells
[2] = inhibitors of E-selectin induction by TNFa, primary screen, imaging, HUVEC, immunofluorescence, MLSMR starter and 10KST1 sets (AID 487;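 active = visually confirmed hit in the image check and inhibition above 20%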;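 as to inhibition: signal is fraction of cell area covered by stained E-selectin grains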;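 as to nuclei count: 100% = median nuclei count of all wells on the same plate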); conditions: HUVEC TNFalpha-induced E-selectin immunofluorescence imaging, at 2 µM; inhibition: stronger effect = higher value; nuclei count: measured here: cell number, toxicity
[3] = DUSP6 inhibitors restoring Erk phosphorylation by chemical complementation, primary imaging in DUSP6-transfected HeLa (AID 609); conditions: HeLa MKP-3 transfected, phospho-Erk imaging KS statistic, at 10 µM, cells stimulated with TPA for 15 min;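 as to inhibition: phospho-Erk level distribution per well compared with pooled transfected vehicle control wells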
[4] = target: Dual specificity protein phosphatase 6 (Homo sapiens) (UniProt Q16828); assay: as above; conditions: HeLa MKP-3 transfected, phospho-Erk imaging KS statistic; at 10 µM; stronger effect = higher value; cells stimulated with TPA for 15 min
[5] = target: Voltage-gated potassium channel subunit beta-2 (Rattus norvegicus) (UniProt P62483); assay: KvBeta enzyme negative modulators, primary screen, biochemical, NADPH fluorescence (AID 622;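 active = fluorescence slope higher than the sample average by over 3 SD, cut at about -0.22 in these data, passing the limit was not always enough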;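 also: slope of raw intensity against log time taken from 70 to 1610 s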); conditions: recombinant KvBeta, 4-cyanobenzaldehyde reduction, at 10 µM, stronger effect = higher value
[6] = target: Voltage-gated potassium channel subunit beta-2 (Rattus norvegicus) (UniProt P62483); assay: KvBeta positive modulators, primary screen, biochemical, NADPH fluorescence (AID 623;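 active = NADPH fluorescence slope more negative than the mean of all samples by about 3 SD, 99.7% confidence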;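 also: fluorescence intensity change per second fitted from 20 to 320 s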); conditions: Recombinant KvBeta, NADPH fluorescence decrease slope, 10 min; at 10 µM; stronger effect = lower value
[7] = target: Alpha-2C adrenergic receptor (Homo sapiens) (UniProt P18825); assay: modulators of alpha2C/GIRK thallium flux, primary screen, cell-based, HEK293 alpha2C/GIRK1/2 (AID 624;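 active = fluorescence slope after compound addition differing from the mean of all screened samples at 99.7% confidence, in either direction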;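 also: slope of fluorescence ratio to pre-addition baseline per second over 15 to 24 s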); conditions: thallium flux BTC fluorescence, at 10 µM, actives lie on both sides
[8] = inhibitors of larval lipid processing in zebrafish, primary screen, whole organism, PED6 fluorescence, gall bladder and intestine (AID 686;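 active = a full or partial loss of lipid-probe fluorescence in the fish gall bladder, intestine or both, judged by eye; inactive = no fluorescence loss, or compound toxic to the fish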;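 also: larvae 5 to 7 days old with five fish per well; signal comes from phospholipase A2 cleavage of quenched PED6 carried via bile; overnight exposure to compound and PED6 before scoring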); conditions: Zebrafish larvae PED6 lipid processing, fluorescence scoring; screened at 20 µM (by protocol)
Outline: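 System: live zebrafish larvae aged 5-7 days, whole organism; measure: graded gall bladder and intestinal fluorescence inhibition per well; incubation: overnight exposure; reagent: ingested quenched lipid PED6 at 100 nM; signal: By-eye fluorescence microscopy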

[9] = inhibitors of Chlamydomonas gravitaxis, primary screen, whole organism, Chlamydomonas reinhardtii, WT vs cilia-less mutant, absorbance, 96-well (AID 463189;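 active = inhibition at or above 50% relative to wild type and mutant plate controls; inactive = inhibition below 50%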;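 also: 0% = wild type cc124 cells in DMSO and 100% = ciliumless bld1 mutant cells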); conditions: OD600 absorbance, 2 days, at 10 µM, stronger effect = higher value
[10] = measured here: cell density z-score
[11] = measured here: nuclear c-Myc green intensity z-score
[12] = measured here: nuclear pErk red intensity z-score, stronger effect = higher value

Dual specificity protein phosphatase 6 (Homo sapiens), sequence (Q16828 whole entry, looked up): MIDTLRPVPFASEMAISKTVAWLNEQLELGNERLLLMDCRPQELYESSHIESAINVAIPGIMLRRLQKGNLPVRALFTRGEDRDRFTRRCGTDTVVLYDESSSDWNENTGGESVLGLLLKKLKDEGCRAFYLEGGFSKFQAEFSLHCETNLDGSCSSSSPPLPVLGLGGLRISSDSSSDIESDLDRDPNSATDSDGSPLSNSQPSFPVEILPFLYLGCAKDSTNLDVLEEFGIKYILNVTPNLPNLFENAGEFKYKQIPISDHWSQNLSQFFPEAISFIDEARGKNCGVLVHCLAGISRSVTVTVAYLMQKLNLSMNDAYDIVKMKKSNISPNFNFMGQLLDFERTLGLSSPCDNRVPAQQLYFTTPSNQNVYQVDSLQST
Alpha-2C adrenergic receptor (Homo sapiens), sequence (P18825 whole entry, looked up): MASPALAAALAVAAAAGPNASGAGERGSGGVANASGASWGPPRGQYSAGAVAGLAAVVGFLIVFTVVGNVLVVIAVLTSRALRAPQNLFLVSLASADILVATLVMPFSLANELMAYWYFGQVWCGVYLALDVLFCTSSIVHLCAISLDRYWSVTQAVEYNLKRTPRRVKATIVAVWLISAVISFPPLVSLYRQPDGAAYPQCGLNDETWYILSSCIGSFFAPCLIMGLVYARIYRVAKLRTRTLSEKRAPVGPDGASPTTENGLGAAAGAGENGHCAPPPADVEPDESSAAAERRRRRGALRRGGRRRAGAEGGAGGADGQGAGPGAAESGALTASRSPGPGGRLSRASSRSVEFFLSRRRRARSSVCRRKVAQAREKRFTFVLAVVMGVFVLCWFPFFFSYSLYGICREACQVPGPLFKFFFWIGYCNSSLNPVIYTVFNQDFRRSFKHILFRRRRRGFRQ
Voltage-gated potassium channel subunit beta-2 (Rattus norvegicus), sequence (P62483 whole entry, looked up): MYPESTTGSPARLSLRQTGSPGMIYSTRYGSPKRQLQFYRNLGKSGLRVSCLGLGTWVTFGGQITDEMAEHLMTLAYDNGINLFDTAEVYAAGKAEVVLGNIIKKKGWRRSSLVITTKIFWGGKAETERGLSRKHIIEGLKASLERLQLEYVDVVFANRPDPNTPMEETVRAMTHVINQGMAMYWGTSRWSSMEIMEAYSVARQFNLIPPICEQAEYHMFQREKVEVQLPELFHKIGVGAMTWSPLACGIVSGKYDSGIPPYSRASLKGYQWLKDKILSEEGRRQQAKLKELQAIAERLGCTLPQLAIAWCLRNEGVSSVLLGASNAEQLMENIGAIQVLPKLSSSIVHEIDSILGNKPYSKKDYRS

Structure (SMILES) | cell count [1] | inhibition [1] | inhibition [2] | nuclei count [2] [%] | z-score [3, 10] | z-score [3, 11] | z-score [3, 12] | inhibition [4] | fluorescence slope [5] | NADPH fluorescence slope [6] | slope [7] | outcome [8] | inhibition [9]
Nc1c(C(=O)NCC2CCCO2)c2nc3ccccc3nc2n1/N=C/c1ccncc1 (centres undefined) | 470 | -2.9% (inactive) | -109% (inactive) | 110 | 1.93 | -0.485 | 0.517 | 22.8% (inactive) | -0.507 (inactive) | -3.7e-05 (inactive) | 0.00723 (inactive) | inactive | -25.5% (inactive)
CCN(CC)S(=O)(=O)c1ccc2c(c1)c(C(=O)O)cn2C | 435 | -15.2% (inactive) | -25.4% (inactive) | 114 | 0.944 | -0.275 | -1.67 | 24.4% (inactive) | -0.568 (inactive) | -6e-05 (inactive) | 0.00489 (inactive) | inactive | 22.9% (inactive)
CC(C)Oc1ccc(C(=O)CCN2CCCCC2)cc1 | 457 | 6.5% (inactive) | -349% (inactive) | 163 | 0.309 | -0.269 | -0.0861 | -10.6% (inactive) | -0.258 (inactive) | 2.6e-05 (inactive) | 0.00524 (inactive) | inactive | 139% (active)
COC(=O)c1ccc(Cn2nnc3c(sc4nc(N5CCOCC5)c5c(c43)CCCC5)c2=O)o1 | 558 | -14.8% (inactive) | -101% (inactive) | 153 | 0.962 | -1.77 | -0.316 | 24.4% (inactive) | -0.275 (inactive) | 2.3e-06 (inactive) | 0.00716 (inactive) | active; weak signal in gallbladder and intestine | -3.46% (inactive)
CCCCn1c(C)cc2cc(O)ccc21 | 320 | -9.2% (inactive) | -73.6% (inactive) | 154 | -1.22 | 2.41 | 1.37 | -8.76% (inactive) | -0.432 (inactive) | -0.000136 (inactive) | 0.00664 (inactive) | inactive | -7.64% (inactive)
CCC1(C)Cc2c(sc3c2c(=O)n(C)c2nnc(SCC(=O)c4ccc(Cl)cc4)n32)CO1 (centres undefined) | 559 | -2.6% (inactive) | -61.6% (inactive) | 121 | -1.48 | 3.25 | -1.65 | 9.82% (inactive) | -0.37 (inactive) | 2e-05 (inactive) | 0.00685 (inactive) | inactive | -10.8% (inactive)
Cn1c(NCc2ccco2)nc2c1c(=O)n(Cc1ccc(Cl)c(Cl)c1)c(=O)n2C | 615 | -3.6% (inactive) | -47.4% (inactive) | 147 | -0.044 | 0.293 | 1.11 | -1.12% (inactive) | -0.511 (inactive) | -6.1e-05 (inactive) | 0.00544 (inactive) | inactive | 48.3% (inactive)
CSc1nnc(N(CCC#N)CCC#N)s1 | 351 | -2.1% (inactive) | -46.6% (inactive) | 91 | 0.261 | 1.77 | -1.54 | 17% (inactive) | -0.487 (inactive) | -9.5e-06 (inactive) | 0.0048 (inactive) | inactive | 29.7% (inactive)
Cc1cccc(N)c1SC1CCCCC1O (centres undefined) | 420 | -5.2% (inactive) | -79.6% (inactive) | 131 | 0.781 | -1.44 | -1.09 | 23.9% (inactive) | -0.46 (inactive) | -2.2e-05 (inactive) | 0.00629 (inactive) | inactive | 15% (inactive)
Cc1ccc(C)n1Cc1ccc(C(=O)O)cc1 | 645 | 1.9% (inactive) | -32.8% (inactive) | 154 | 1.01 | 0.014 | -0.0334 | -6.86% (inactive) | -0.401 (inactive) | -4.4e-05 (inactive) | 0.00514 (inactive) | inactive | -3.17% (inactive)
CCOC(=O)Cn1c(SC)nc2sc3c(c2c1=O)CC(C)(C)OC3 | 655 | -7.4% (inactive) | 1.5% (inactive) | 179 | 1.23 | -1.44 | -0.342 | -0.159% (inactive) | -0.459 (inactive) | -0.000276 (inactive) | 0.00508 (inactive) | inactive | -3.53% (inactive)
COc1ccc(-c2oc3ncn4nc(Cc5ccccc5)nc4c3c2-c2ccc(OC)cc2)cc1 | 561 | -7.8% (inactive) | -106% (inactive) | 175 | 0.18 | 0.751 | 0.443 | -6.06% (inactive) | -0.319 (inactive) | -1.7e-05 (inactive) | 0.0116 (inactive) | inactive | -5.31% (inactive)
CCN1CC=C2C(C#N)=C(N)C(C#N)(C#N)[C@H](c3cccc(OC)c3OC)[C@H]2C1 | 560 | -11.4% (inactive) | 26.9% (inactive) | 113 | 1.15 | 1.25 | -1.6 | -3.95% (inactive) | -0.449 (inactive) | -6e-06 (inactive) | -4.3e-17 (inactive) | inactive | -15.5% (inactive)
